Published values from different studies.
Compare with care: the assays were run in different laboratories.
SLC10A2: Ileal sodium/bile acid cotransporter (SLC10A2, Homo sapiens, UniProt Q12908)
AHR: Aryl hydrocarbon receptor (AHR, Homo sapiens, UniProt P35869)

| Compound | target | test | conditions | endpoint | value |
| --- | --- | --- | --- | --- | --- |
| CC[C@H](C)C(=O)O[C@H]1C[C@H](O)C=C2C=C[C@H](C)[C@H](CC[C@@H](O)C[C@@H](O)CC(=O)O)[C@H]21 | SLC10A2 | transporter uptake, inhibitor |  | Ki | 1360 µM |
| C#Cc1cccc(Nc2ncnc3cc(OC)c(OCCCCCCC(=O)NO)cc23)c1 | Polyamine deacetylase HDAC10 (HDAC10, Homo sapiens, UniProt Q969S8) | cell-free assay |  | Kd | 7.38 µM |
| C=CCSCC1Nc2cc(Cl)c(S(N)(=O)=O)cc2S(=O)(=O)N1 (stereo not drawn) | SLC10A2 | transporter uptake, inhibitor |  | Ki | 391 µM |
| COC(=O)c1ccc(C(=O)c2c[nH]c3ccccc23)cc1 | AHR | reporter gene, agonist, luciferase |  | EC50 | > 10 µM |
| CCOC(=O)C1=C(C)NC(C)=C(C(=O)OC)C1c1cccc([N+](=O)[O-])c1 (stereo not drawn) | SLC10A2 | transporter uptake, inhibitor |  | Ki | 34.1 µM |
| Cc1cc2nc3c(=O)[nH]c(=O)nc-3n(C[C@H](O)[C@H](O)[C@H](O)COP(=O)(O)OP(=O)(O)OC[C@H]3O[C@@H](n4cnc5c(N)ncnc54)[C@H](O)[C@@H]3O)c2cc1C | Splicing factor 1 (Homo sapiens, UniProt Q15637) | binding | lysate | Kd | 0.842 µM |
| CCc1c(C)sc(NC(=O)C(Sc2ccccc2)c2ccccc2)c1C(=O)OC (stereo not drawn) | Cannabinoid receptor 2 (CNR2, Homo sapiens, UniProt P34972) | cAMP, agonist, TR-FRET |  | EC50 | 0.0251 µM |
| O=C(N[C@H]1COC(=O)[C@@H](NC(=O)c2cccc(O)c2O)COC(=O)[C@@H](NC(=O)c2cccc(O)c2O)COC1=O)c1cccc(O)c1O | Neutrophil gelatinase-associated lipocalin (LCN2, Homo sapiens, UniProt P80188, C107S) | binding, fluorescence | pH 7.4 | Kd | 0.0036 µM |
| C[C@]12C=CC(=O)C=C1CC[C@@H]1[C@@H]2C(=O)C[C@@]2(C)[C@H]1CC[C@]2(O)C(=O)CO | SLC10A2 | transporter uptake, inhibitor |  | Ki | 1480 µM |
| CCOC(=O)c1cccc(C(=O)c2c[nH]c3ccccc23)n1 | AHR | reporter gene, agonist, luciferase |  | EC50 | 1.11 µM |
| CCOC(=O)C1=C(C)NC(C)=C(C(=O)OCC)C1c1c(F)c(F)c(F)c(F)c1F | SLC10A2 | transporter uptake, inhibitor |  | Ki | 23.1 µM |
| COc1ccccc1C(=O)c1c[nH]c2ccccc12 | AHR | reporter gene, agonist, luciferase |  | EC50 | > 10 µM |
| CSCC[C@H](NC(=O)[C@@H](NC(=O)[C@@H](N)Cc1ccc(O)cc1)C(C)C)C(=O)NCC(=O)N[C@@H](Cc1c[nH]cn1)C(=O)N[C@@H](Cc1ccccc1)C(=O)O | Melanocortin receptor 5 (MC5R, Homo sapiens, UniProt P33032) | reporter gene, agonist |  | EC50 | > 100 µM |
| CN(C)C(=O)c1cccc(C(=O)c2c[nH]c3ccccc23)n1 | AHR | reporter gene, agonist, luciferase |  | EC50 | 0.351 µM |
| N=C(N)c1ccc(CN)cc1 | Coagulation factor X (F10, Homo sapiens, UniProt P00742) | binding, BLI |  | Kd | 1700 µM |
